Laboratory results reported in ChEMBL document CHEMBL2331224 (J Med Chem, 2013).

Experiments:
[1] = target: T1, Retinoic acid receptor RXR-alpha (Homo sapiens) (UniProt P19793); experiment: Transactivation of RXRalpha (unknown origin) expressed in COS1 cells at 0.1 uM after 18 hrs by luciferase reporter gene assay relative to bexarotene; format: cell-based; settings: COS-1
T1 sequence (whole entry): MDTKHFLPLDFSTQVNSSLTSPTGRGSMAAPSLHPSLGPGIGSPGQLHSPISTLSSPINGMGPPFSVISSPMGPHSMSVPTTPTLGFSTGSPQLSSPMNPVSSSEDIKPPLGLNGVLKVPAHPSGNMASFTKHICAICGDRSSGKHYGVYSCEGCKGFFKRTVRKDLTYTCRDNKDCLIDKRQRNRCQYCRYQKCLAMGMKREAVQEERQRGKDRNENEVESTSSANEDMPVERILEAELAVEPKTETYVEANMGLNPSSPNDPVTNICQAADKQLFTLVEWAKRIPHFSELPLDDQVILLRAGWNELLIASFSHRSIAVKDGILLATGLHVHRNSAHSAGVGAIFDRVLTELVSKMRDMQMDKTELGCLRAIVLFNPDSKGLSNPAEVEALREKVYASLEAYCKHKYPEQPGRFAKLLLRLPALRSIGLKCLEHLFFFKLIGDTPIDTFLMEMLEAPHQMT
Summary of the method: (§1)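 COS-1 cells in DMEM with 10% FBS at 37 °C, 5% CO2, transfected with RXRα, an RXR-response-element luciferase reporter and a SEAP background vector. Cells were seeded at about 2.0 × 10⁴ per well with compound (DMSO below 1%) for 18 h. Luciferase was normalized to SEAP and expressed relative to 1 μM reference RXR full agonist as 100%. EC50 came from full dose-response curves. Triplicates, at least three experiments.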

[2] = target: T1, Retinoic acid receptor RXR-alpha (Homo sapiens); experiment: Transactivation of RXRalpha (unknown origin) expressed in COS1 cells at 10 uM after 18 hrs by luciferase reporter gene assay relative to bexarotene; format: cell-based; settings: COS-1; summary of the method: as §1
[3] = target: T2, Retinoic acid receptor RXR-alpha (Homo sapiens, UniProt P19793); experiment: Partial agonist activity at RXRalpha (unknown origin) expressed in COS1 cells after 18 hrs by luciferase reporter gene assay; format: cell-based, COS-1; summary of the method: as §1
T2 sequence (P19793 whole entry): T1 sequence (whole entry)

[4] = system: Mus musculus; experiment: Toxicity in ICR mouse assessed as increase in blood triglyceride level at 30 mg/kg/day, po for 7 days; format: organism-based; set-up: route oral; settings: in vivo, 168 h
Summary of the method: (§2)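 Male ICR mice, 6−7 weeks old, four per cage, grouped by body weight. Oral 30 mg/kg or vehicle (1% ethanol/0.5% CMC in water, 10 mL/kg) once daily for 7 days, body weight recorded daily. After overnight fasting, mice were weighed under ether, and liver was removed and weighed. Serum was analysed on a dry-chemistry analyser for TG, TCHO, ALP, CRE, BUN and other markers. n = 7−23, ANOVA.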

[5] = target: T1, Retinoic acid receptor RXR-alpha (Homo sapiens); experiment: Transactivation of RXRalpha (unknown origin) expressed in COS1 cells at 1 uM after 18 hrs by luciferase reporter gene assay relative to bexarotene; format: cell-based; settings: COS-1; summary of the method: as §1
[6] = system: Mus musculus; experiment: Toxicity in ICR mouse assessed as weight gain at 30 mg/kg/day, po for 7 days relative to control; format: organism-based; set-up: route oral; settings: in vivo, 168 h; summary of the method: as §2
[7] = system: Mus musculus; experiment: Toxicity in ICR mouse assessed as change in renal function parameters at 30 mg/kg/day, po for 7 days; format: organism-based; set-up: route oral; settings: in vivo, 168 h; summary of the method: as §2
[8] = target: T1, Retinoic acid receptor RXR-alpha (Homo sapiens); experiment: Partial agonist activity at RXRalpha (unknown origin) expressed in COS1 cells after 18 hrs by luciferase reporter gene assay relative to bexarotene; format: cell-based; settings: COS-1; summary of the method: as §1
[9] = system: Mus musculus; experiment: Toxicity against KKAy mouse assessed as plasma ALP level at 10 mg/kg/day, po for 14 days (reference value: 358.2 +/- 43.1 IU); format: organism-based; set-up: route oral; settings: in vivo, 336 h
[10] = system: Mus musculus; experiment: Toxicity against KKAy mouse assessed as total cholesterol level at 10 mg/kg/day, po for 14 days (reference value: 153.2 +/- 11.1 mg/dL); format: organism-based; set-up: route oral; settings: in vivo, 336 h
[11] = system: Mus musculus; experiment: Toxicity against KKAy mouse assessed as plasma AST level at 10 mg/kg/day, po for 14 days (reference value: 49.6 +/- 2.3 IU); format: organism-based; set-up: route oral; settings: in vivo, 336 h
[12] = system: Mus musculus; experiment: Toxicity against KKAy mouse assessed as blood urea nitrogen level at 10 mg/kg/day, po for 14 days (reference value: 21.9 +/- 1.1 mg/dL); format: organism-based; set-up: route oral; settings: in vivo, 336 h
[13] = system: Mus musculus; experiment: Toxicity against KKAy mouse assessed as plasma gammaGTP level at 10 mg/kg/day, po for 14 days (reference value: 5.8 +/- 0.6 IU); format: organism-based; set-up: route oral; settings: in vivo, 336 h
[14] = system: Mus musculus; experiment: Toxicity against KKAy mouse assessed as creatinine level at 10 mg/kg/day, po for 14 days (reference value: 0.2 mg/dl); format: organism-based; set-up: route oral; settings: in vivo, 336 h
[15] = system: Mus musculus; experiment: Toxicity against KKAy mouse assessed as plasma ALT level at 10 mg/kg/day, po for 14 days (reference value: 17.6 +/- 0.9 IU); format: organism-based; set-up: route oral; settings: in vivo, 336 h
[16] = system: Mus musculus; experiment: Toxicity against KKAy mouse assessed as plasma triglyceride level at 10 mg/kg/day, po for 14 days (reference value: 122.4 +/- 11.0 mg/dL); format: organism-based; set-up: route oral; settings: in vivo, 336 h

Row | Efficacy [1] | Efficacy [2] | EC50 [3] | Efficacy [5] | Emax [8] | Compound | other results
1 | 86% | 98% | 3.8 nM | 96% | – | CCN(c1ccc2c(c1)C(C)(C)CCC2(C)C)c1ccc(C(=O)O)cn1 | Activity [4]: Non-toxic; Activity [6]: Non-toxic; Activity [7]: Non-toxic
2 | < 5% | 22% | – | < 5% | – | Cc1cc2c(cc1-n1c(=O)[nH]c3cc(C(=O)O)ccc31)C(C)(C)CCC2(C)C | –
3 | < 5% | 37% | – | < 5% | – | Cc1cc2c(cc1-n1c(=S)[nH]c3cc(C(=O)O)ccc31)C(C)(C)CCC2(C)C | –
4 | 45% | 77% | 83 nM | 67% | 73% | Cc1cc2c(cc1-n1ccc3cc(C(=O)O)ccc31)C(C)(C)CCC2(C)C | –
5 | < 5% | 72% | 633 nM | 52% | 75% | Cc1cc2c(cc1-n1cnc3cc(C(=O)O)ccc31)C(C)(C)CCC2(C)C | –
6 | < 5% | 96% | 155 nM | 35% | 103% | Cc1cc2c(cc1-n1c(N)nc3cc(C(=O)O)ccc31)C(C)(C)CCC2(C)C | –
7 | – | – | – | – | – | CCc1ccc(CCOc2ccc(CC3SC(=O)NC3=O)cc2)nc1 (centres undefined) [PIOGLITAZONE] | Activity [9]: 395.7 IU; Activity [10]: 147.3 mg/dL; Activity [11]: 45.3 IU; Activity [12]: 22.2 mg/dL; Activity [13]: 7.3 IU; Activity [14]: 0.2 mg/dL; Activity [15]: 21.3 IU; Activity [16]: 124 mg/dL
8 | 28% | 80% | 367 nM | 70% | 94% | Cc1cc2c(cc1-n1c(C)nc3cc(C(=O)O)ccc31)C(C)(C)CCC2(C)C | Activity [4]: Non-toxic; Activity [6]: Non-toxic; Activity [7]: Non-toxic
